Bioassay records from PubChem.
OXTR ag: human OXTR agonism | P30559 | CHO-OTR cells, Fluo-8 calcium fluorescence; normalized: DMSO 0%, oxytocin 100% | activation, % at 3 µM | 0.32% of 320,000 active;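 active means activation above the mean of all tested compounds plus 3 SD, cutoff set per screening run, cut at about 20% in these data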;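 further: peak over basal fluorescence ratio from a 100 s FLIPR kinetic read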
OXTR potentiate: human OXTR potentiation. P30559. CHO-OTR cells, Fluo-8 calcium fluorescence, potentiator mode; 0% = oxytocin EC15, 100% = EC100. activation, % at 3 µM. 0.061% of 320,000 active;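 active means activation above that plate's cutoff, the mean activation of tested compounds plus 3 SD, cut at about 6.6% in these data, passing the limit was not always enough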;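 further: 100% uses oxytocin at 75 nM as the full agonist control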
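assay system = CHO-OTR cells, human receptor | schedule = compound 6 min at room temperature before oxytocin, 100 s read | detection = Fluo-8 intracellular calcium fluorescence, ex 470-495, em 515-575 nm | evaluation = normalized max/min fluorescence ratio, % activation | control set = EC15 oxytocin alone as 0%, 75 nM oxytocin (EC100) as 100%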
TRPML3 ag: human mucolipin-3 channel agonism; 0.29% of 220,000 active; Q8TDD5; activation, % at 3 µM; AID 1448; HEK293 TRPML3-YFP, Fluo-8 calcium fluorescence; 100% = the carbachol control signal;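 active means activation above its plate's cutoff, the mean activation of the plate's test wells plus 3 SD, cut at about 12% in these data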;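 further: 0% = DMSO only wells and 100% = carbachol wells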
Target sequence (Q8TDD5 whole entry, looked up): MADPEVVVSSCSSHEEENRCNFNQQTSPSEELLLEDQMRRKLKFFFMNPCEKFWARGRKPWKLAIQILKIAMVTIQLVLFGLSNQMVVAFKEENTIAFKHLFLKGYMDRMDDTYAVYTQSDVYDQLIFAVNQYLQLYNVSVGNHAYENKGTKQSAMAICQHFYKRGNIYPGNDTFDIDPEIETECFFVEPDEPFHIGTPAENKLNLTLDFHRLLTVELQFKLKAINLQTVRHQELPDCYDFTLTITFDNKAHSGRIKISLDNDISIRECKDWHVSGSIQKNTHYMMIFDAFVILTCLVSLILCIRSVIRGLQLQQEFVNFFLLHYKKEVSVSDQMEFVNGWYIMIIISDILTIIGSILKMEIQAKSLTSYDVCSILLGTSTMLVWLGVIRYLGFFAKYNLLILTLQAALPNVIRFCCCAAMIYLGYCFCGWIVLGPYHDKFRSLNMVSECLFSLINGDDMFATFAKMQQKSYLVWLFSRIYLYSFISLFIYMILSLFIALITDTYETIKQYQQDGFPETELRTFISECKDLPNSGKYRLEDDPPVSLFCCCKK
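Test system: HEK293 cells stably carrying human TRPML3-YFP; Doses: single dose, 3 µM final nominal compound, 0.3% DMSO final; Schedule: dye loading 1 h 37 °C then 30 min ambient, 125 s read; Technique: Fluo-8 calcium fluorescence; Benchmarks: high control carbachol 87 µM, low control DMSO.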
V1aR counter: V1a receptor agonism, counter-screen for OXTR agonists | P37288 | CHO-V1R cells, Fluo-8 calcium fluorescence, agonist mode; 0% DMSO, 100% 3 nM vasopressin | activation, % at 3 µM | 0.25% of 320,000 active;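 active means activation above the mean activation of all tested compounds plus 3 SD, per screening run, cut at about 20% in these data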;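 further: signal is peak over basal fluorescence ratio across a 100 second FLIPR read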
zfTRPN1 agonist: agonists of zebrafish TRPN1 channel; HEK293 zebrafish TRPN1-YFP, Fluo-8 calcium fluorescence; 100% = response to 87 µM carbachol; activation, % at 3 µM; 0.18% of 220,000 active; AID 1424;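 active means activation above its plate's cutoff, the mean activation of test wells on that plate plus 3 SD, cut at about 19% in these data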;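 further: 0% = DMSO alone and 100% = 87 µM carbachol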
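Assay system: Zebrafish TRPN1-YFP in HEK293 cells | Incubation: Dye loading 1 h at 37 °C, then 30 min room temperature | Measured by: Kinetic Fluo-8 fluorescence, ex 470-495, em 515-575 nm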
TRPN1 ag 2: counter-screen for TRPML3 agonists: agonists of zebrafish TRPN1 channel; 10% of 310 active; HEK293 zebrafish TRPN1-YFP, Fluo-8 calcium fluorescence; scaled: carbachol wells 100%, DMSO wells 0%; shares compounds with TRPML3 ag; activation, % at 3 µM;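 active means mean activation over replicates above a set limit taken from the earlier TRPN1 channel primary screen, cut at about 19% in these data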;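 further: 100% = carbachol and 0% = 0.3% DMSO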
TRPML3 confirm: confirmation of human TRPML3 channel agonists | HEK293 TRPML3-YFP, Fluo-8 calcium fluorescence; 100% set by carbachol, 0% by DMSO | AID 1526 | shares compounds with TRPML3 ag | activation, % at 3 µM | 80% of 310 active;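 active means activation above a set limit derived from the earlier primary screen, cut at about 12% in these data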
OXTR ag confirm: confirmation of human oxytocin receptor agonists; CHO-OTR cells, Fluo-8 calcium fluorescence, agonist; AID 434963; shares compounds with OXTR ag; activation, % at 3 µM; 20% of 390 active;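 active means mean activation above about 20% derived from the earlier single-dose screen, limit read from the data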;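 further: peak over minimum fluorescence ratio per well during a 100 second FLIPR read; 0% = DMSO alone and 100% = oxytocin high control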
V1aR counter 3x: V1R agonism in triplicate, counter-screen for OXTR agonists; shares compounds with OXTR ag; CHO-V1R cells, Fluo-8 calcium fluorescence, agonist; activation, % at 3 µM; 10% of 390 active; AID 434991;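 active means mean activation over triplicate exceeds the hit threshold set in the earlier primary screen, cut at about 20% in these data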;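 further: peak over basal fluorescence ratio within a 100 second read; 0% = DMSO alone and 100% = 3 nM vasopressin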
V1aR agonist cf: human V1a receptor agonism, confirmation; shares compounds with V1aR counter; CHO-V1R cells, Fluo-8 calcium fluorescence, agonist; activation, % at 3 µM; 20% of 180 active; AID 434964;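 active means average activation exceeds primary screen hit cutoff, cut at about 21% in these data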;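 further: peak over basal fluorescence ratio during a 100 s FLIPR read; 0% = DMSO only wells and 100% = 3 nM vasopressin wells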
OXTR ag counter: activates oxytocin receptor in V1a agonist counter-screen; 10% of 180 active; activation, % at 3 µM; CHO-OTR cells, Fluo-8 calcium fluorescence; shares compounds with V1aR counter;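 active means mean activation over three repeats above the cutoff from the earlier oxytocin receptor agonist screen, cut at about 20% in these data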;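 further: peak over minimum fluorescence ratio within a 100 second FLIPR read; 0% = DMSO only wells and 100% = oxytocin high control wells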
* hit, by the source's call; . = no result given. The list is not random: actives were taken first. Their share in the collection is about 0.59%.

SMILES	OXTR ag	OXTR potentiate	TRPML3 ag	V1aR counter	zfTRPN1 agonist	TRPN1 ag 2	TRPML3 confirm	others
CSc1ccc2c(c1)C(N1CCN(C)CC1)Cc1ccc(F)cc1S2 (centres undefined)	26*	-8	.	10	.	.	.	OXTR ag confirm=4;V1aR counter 3x=1
O=C(Nc1nnc(SCCN2CCOCC2)s1)C1CC(=O)N(c2ccc(F)cc2)C1 (centres undefined)	1	-4	.	0	.	.	.
Cc1ccc(S(=O)(=O)c2c(C)nn(C(C)(C)C)c2OC(=O)C(C)(C)C)cc1	21*	-17	46*	6	4	5	39*	OXTR ag confirm=1;V1aR counter 3x=3
COc1ccc(NC(C)(C)c2nnnn2-c2c(C)cccc2C)cc1	-2	-10	21*	-1	-1	2	10
Cc1ccc(S(=O)(=O)N(CC(=O)Nc2ccccc2)C(=O)N2CCN(C)CC2)cc1	0	-11	.	1	.	.	.
Cc1onc(-c2ccccc2)c1C(=O)NC(=S)NNC(=O)c1ccco1	18	-12	11	20	7	.	.
CC(=O)Nc1cccc(OC(=O)c2ccoc2C)c1	-1	-13	13*	0	0	1	4
COc1ccccc1CCNC(=O)C(=O)Nc1cc2c3c(c1)CC(=O)N3CCC2	-1	-11	.	0	.	.	.
CCCCC(CC)C(=O)Nc1ncc([N+](=O)[O-])s1 (centres undefined)	8	-13	13*	10	14	16	6
CCC1CCCCN1S(=O)(=O)c1ccccc1[N+](=O)[O-] (centres undefined)	-2	-8	22*	-1	-1	0	22*
COc1ccc(Cl)cc1C(=O)CSc1nnnn1C1CCCC1	2	-4	74*	0	-1	-1	51*
CSc1cccc(NS(=O)(=O)c2cn(C)cn2)c1	0	-1	.	2	.	.	.
O=C(c1ccc([N+](=O)[O-])cc1)N(Cc1ccc(Cl)cc1Cl)N1C(=O)CCCC1=O	-1	-6	16*	-1	2	2	25*
O=C(C1Cc2ccccc2CN1S(=O)(=O)c1ccc(F)cc1)N1CCOCC1 (centres undefined)	-1	-1	7	-1	0	.	.
CCNC(=O)N(C)C[C@H]1N[C@@](C)(C(=O)OC)[C@H]2C(=O)N(Cc3ccccc3)C(=O)[C@@H]12	0	2	.	1	.	.	.
CCn1c(=O)cc(OCC(=O)Nc2ccc(OC)c(OC)c2)c2ccccc21	0	-6	23*	1	4	7	23*
CCOC(=O)C(C)(C)N(Cc1cccc(C)c1)S(=O)(=O)c1cccc([N+](=O)[O-])c1	-1	-8	12*	0	-2	-1	36*
O=C(COC(=O)c1cc(S(=O)(=O)Nc2ccccc2Cl)ccc1O)Nc1nc2ccccc2s1	.	.	1	.	1	.	.
COc1ccc(C2CC(c3ccccc3)=NN2C(=O)CSc2nnnn2-c2cccc(C)c2)cc1 (centres undefined)	1	-2	.	1	.	.	.
CC(=O)c1c(C)[nH]c(C(=O)CN2C(=O)NC(C)(c3ccc(C)cc3)C2=O)c1C (centres undefined)	20*	-13	7	20	17	.	.	OXTR ag confirm=26*;V1aR counter 3x=17
CCOc1ccccc1NC(=O)C1CCN(c2ccc(S(=O)(=O)N3CCCC3)cc2)CC1	0	-6	20*	0	0	1	20*
COc1ccc(/C=N\NC(=S)SCN2C(=O)C3CCC(C)(C2=O)C3(C)C)cc1 (centres undefined)	-2	-11	39*	0	-1	0	0
Cn1c(=O)c(C(=O)NNC(=O)c2ccccc2Br)c(O)c2ccccc21	0	-5	.	2	.	.	.
CCOc1ccc(CCNC(=O)Nc2cccc(OC)c2)cc1OCC	-1	-18	.	3	.	.	.
COc1ccc(S(=O)(=O)NC2CCCCC2)c(C)c1C	-2	-13	14*	-1	-2	-1	15*
SMILES	OXTR ag	OXTR potentiate	TRPML3 ag	V1aR counter	zfTRPN1 agonist	TRPN1 ag 2	TRPML3 confirm	others
CC(C)CSC1=NSC2=NC(=O)/C(=C\c3ccccc3)C(=N)N12	0	-3	-1	-1	-1	.	.
CCCCCc1cc(O)c2c(C)cc(=O)oc2c1	3	-8	5	4	13	.	.
Cc1ccc(NC(=O)CN(C)CC(=O)N(CC(C)C)c2c(N)n(CC(C)C)c(=O)[nH]c2=O)c(C)c1	-1	-2	.	0	.	.	.
Cc1nnc(-c2ccccc2)c(=O)n1/N=C/c1c(O)ccc2ccccc12	16	-12	13*	25*	15	2	1	V1aR agonist cf=24*;OXTR ag counter=22*
Cc1ccc(S(=O)(=O)N2C(=S)SCC2(C)C)cc1	.	.	28*	.	2	3	47*
Cn1c2ccccc2c(=O)c2c(=O)n(-c3ccccc3)c(C3CCCCC3)nc21	-2	-3	0	0	0	.	.
O=C(c1c[nH]c2ccccc12)C(Cl)c1ccccc1 (centres undefined)	0	-11	.	2	.	.	.
Cc1cc(C)nc(/N=C(\N)Nc2ccc(-c3ccccc3)cc2)n1	23*	-17	15*	16	16	21*	11	OXTR ag confirm=14;V1aR counter 3x=18
N#Cc1ccsc1NC(=O)c1ccc(Cl)c([N+](=O)[O-])c1	22*	-9	19*	15	30*	.	.	OXTR ag confirm=18;V1aR counter 3x=12
O=C1C2C3C=CC(C3)C2C(=O)N1c1ccc(N2CCN(c3ccccn3)CC2)c([N+](=O)[O-])c1 (centres undefined)	16	-8	16*	15	9	9	21*
Oc1ccc(C[C@@H]2CNCCN2CCC23CC4CC(CC(C4)C2)C3)cc1	20*	-16	.	8	.	.	.	OXTR ag confirm=9;V1aR counter 3x=3
COc1cccc(-c2sc3ccc(OC)cc3c2C#CCCO)c1	-1	-4	.	0	.	.	.
Cc1ccc(OC(C)C(=O)Nc2ccc(F)cc2)c([N+](=O)[O-])n1 (centres undefined)	-2	-10	.	0	.	.	.
COc1ccc(S(=O)(=O)NC2CCCC2)c(Cl)c1Cl	-2	2	35*	-1	-2	-2	48*
